Results taken from ChEMBL document CHEMBL1629439, “High-throughput identification of antibacterials against methicillin-resistant Staphylococcus aureus (MRSA) and the transglycosylase” (Bioorg Med Chem, 2010).
Values after ≈ are worked out from the molar mass of the structure shown.

How the values were obtained:
[1] = tested on: Escherichia coli; assay: Antimicrobial activity against Escherichia coli ATCC […] after 18 to 24 hrs by alamar blue assay; assay type: functional; settings: Escherichia coli; read-out: MIC
Outline: (§1)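 Broth microdilution per NCCLS in Mueller-Hinton broth, 8-point twofold dilutions, 384-well format. Exponential-phase cells at 5 × 10^5 cells/ml incubated with compound 18–24 h at 37 °C, then 20% Alamar blue added and fluorescence read. MIC90 taken as the lowest concentration preventing at least 90% bacterial growth.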

[2] = tested on: Acinetobacter baumannii; assay: Antimicrobial activity against Acinetobacter baumannii ATCC 49139 after 18 to 24 hrs by alamar blue assay; assay type: functional; settings: Acinetobacter baumannii, ATCC 49139; read-out: MIC; outline: as §1
[3] = tested on: Staphylococcus aureus; assay: Antimicrobial activity against methicillin-resistant Staphylococcus aureus ATCC 33592 after 18 to 24 hrs by alamar blue assay; assay type: functional; settings: Staphylococcus aureus, ATCC 33592; read-out: MIC
Outline: (§2)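 Broth microdilution per NCCLS standard, Mueller-Hinton broth, 8-point twofold dilutions; exponentially growing cells at 5 10^5 cells/ml with compound, 18–24 h at 37 C; 20% Alamar blue added, fluorescence read; MIC90 taken as lowest concentration preventing at least 90% growth.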

[4] = tested on: Serratia marcescens; assay: Antimicrobial activity against Serratia marcescens ATCC 14756 after 18 to 24 hrs by alamar blue assay; assay type: functional; settings: Serratia marcescens, ATCC 14756; read-out: MIC; outline: as §1
[5] = tested on: Bacillus subtilis; assay: Antimicrobial activity against Bacillus subtilis ATCC 23857 after 18 to 24 hrs by alamar blue assay; assay type: functional; outline: as §1
[6] = tested on: Staphylococcus aureus; assay: Antimicrobial activity against oxacillin- and methicillin-resistant Staphylococcus aureus isolate Sa-OXA-R2 after 18 to 24 hrs by alamar blue assay; assay type: functional; outline: as §2
[7] = tested on: Mycolicibacterium smegmatis; assay: Antimicrobial activity against Mycobacterium smegmatis BCRC 11565 after 18 to 24 hrs by alamar blue assay; assay type: functional; settings: Mycolicibacterium smegmatis, BCRC 11565; read-out: MIC; outline: as §1
[8] = tested on: Pseudomonas aeruginosa; assay: Antimicrobial activity against Pseudomonas aeruginosa ATCC 25619 after 18 to 24 hrs by alamar blue assay; assay type: functional; settings: Pseudomonas aeruginosa, ATCC 25619; read-out: MIC; outline: as §1
[9] = tested on: Staphylococcus aureus; assay: Antimicrobial activity against methicillin-resistant Staphylococcus aureus isolate NTUH4722 after 18 to 24 hrs by alamar blue assay; assay type: functional; outline: as §2
[10] = tested on: Staphylococcus aureus; assay: Antimicrobial activity against Staphylococcus aureus ATCC 29213 after 18 to 24 hrs by alamar blue assay
[11] = tested on: Stenotrophomonas maltophilia; assay: Antimicrobial activity against Stenotrophomonas maltophilia ATCC 13637 after 18 to 24 hrs by alamar blue assay; assay type: functional; settings: Stenotrophomonas maltophilia, ATCC 13637; read-out: MIC; outline: as §1

Structure (SMILES)	MIC [1] [µg/mL]	MIC [2] [µg/mL]	MIC [3] [µg/mL]	MIC [4] [µg/mL]	MIC [5] [µg/mL]	MIC [6] [µg/mL]	MIC [7] [µg/mL]	MIC [8] [µg/mL]	MIC [9] [µg/mL]	MIC [10] [µg/mL]	MIC [11] [µg/mL]
Cc1c(CC(=O)N2CCC(C(=O)O)CC2)c(=O)oc2c(C)c3occ(-c4ccc(F)cc4)c3cc12	> 256	> 256	1.25 (≈ 2.62 µM)	> 256	> 64	2.5 (≈ 5.24 µM)	1 (≈ 2.09 µM)	> 256	2.5 (≈ 5.24 µM)	2.5 (≈ 5.24 µM)	> 256
Cc1ccc(C)c(NS(=O)(=O)c2ccc3c(c2)NCC(C)C(=O)S3)c1 (configuration not stated)	> 256	> 256	16 (≈ 42.5 µM)	> 256	< 0.03	> 64	> 64	> 256	32 (≈ 85 µM)	2 (≈ 5.31 µM)	> 256
COC(=O)c1c(NC(=O)c2ccc([N+](=O)[O-])o2)sc2c1CC(C)(C)NC2(C)C	256 (≈ 628 µM)	12 (≈ 29.5 µM)	2 (≈ 4.91 µM)	32 (≈ 78.5 µM)	0.06 (≈ 0.147 µM)	2 (≈ 4.91 µM)	0.5 (≈ 1.23 µM)	128 (≈ 314 µM)	4 (≈ 9.82 µM)	2 (≈ 4.91 µM)	32 (≈ 78.5 µM)
CCCc1cc(O)nc(N2NC(C)=CC2NC(=O)c2ccccc2)n1 (configuration not stated)	> 256	> 256	8 (≈ 23.6 µM)	> 256	0.25 (≈ 0.737 µM)	8 (≈ 23.6 µM)	0.25 (≈ 0.737 µM)	> 256	8 (≈ 23.6 µM)	2 (≈ 5.89 µM)	> 256
O=C(Nc1nnc(-c2ccc(Br)cc2)o1)c1cccc(F)c1	> 256	> 256	0.5 (≈ 1.38 µM)	> 256	0.5 (≈ 1.38 µM)	0.5 (≈ 1.38 µM)	0.5 (≈ 1.38 µM)	> 256	0.5 (≈ 1.38 µM)	2 (≈ 5.52 µM)	> 256
O=C(Nc1nnc(-c2ccc(F)cc2)o1)c1cccc(C(F)(F)F)c1	> 256	> 256	0.5 (≈ 1.42 µM)	> 256	0.5 (≈ 1.42 µM)	4 (≈ 11.4 µM)	0.5 (≈ 1.42 µM)	> 256	1 (≈ 2.85 µM)	0.5 (≈ 1.42 µM)	> 256
O=C1c2cc([N+](=O)[O-])cc3cc([N+](=O)[O-])cc(c23)C(=O)N1c1ccc(O)cc1	> 256	> 256	2.5 (≈ 6.59 µM)	> 256	4 (≈ 10.5 µM)	0.3 (≈ 0.791 µM)	4 (≈ 10.5 µM)	> 256	2.5 (≈ 6.59 µM)	2.5 (≈ 6.59 µM)	> 256
Cc1c(CC(=O)N2CCC(C(=O)O)CC2)c(=O)oc2c(C)c3occ(-c4ccc(Cl)cc4)c3cc12	> 256	> 256	1.25 (≈ 2.53 µM)	> 256	> 64	2.5 (≈ 5.06 µM)	1 (≈ 2.02 µM)	> 256	2.5 (≈ 5.06 µM)	2.5 (≈ 5.06 µM)	> 256
O=C(CCN1C(=O)c2cccc3cccc(c23)C1=O)N1CCN(C/C=C/c2ccccc2)CC1	> 256	> 256	1 (≈ 2.2 µM)	> 256	4 (≈ 8.82 µM)	0.25 (≈ 0.551 µM)	4 (≈ 8.82 µM)	> 256	4 (≈ 8.82 µM)	0.5 (≈ 1.1 µM)	> 256
Cc1c(CC(=O)N2CCC[C@H]2C(=O)O)c(=O)oc2c(C)c3occ(-c4ccc(Cl)cc4)c3cc12	> 256	> 256	0.3 (≈ 0.625 µM)	> 256	> 64	0.6 (≈ 1.25 µM)	1 (≈ 2.08 µM)	> 256	0.3 (≈ 0.625 µM)	0.3 (≈ 0.625 µM)	> 256
CCCc1cc(O)nc(N2NC(C)=CC2NC(=O)c2cccs2)n1 (configuration not stated)	> 256	> 256	1 (≈ 2.89 µM)	> 256	0.25 (≈ 0.724 µM)	1 (≈ 2.89 µM)	0.25 (≈ 0.724 µM)	> 256	1 (≈ 2.89 µM)	1 (≈ 2.89 µM)	> 256
Cc1c(CC(=O)N[C@@H](C(=O)O)C(C)C)c(=O)oc2c(C)c3occ(-c4ccc(Cl)cc4)c3cc12	> 256	> 256	1.25 (≈ 2.59 µM)	> 256	> 64	2.5 (≈ 5.19 µM)	1 (≈ 2.07 µM)	> 256	2.5 (≈ 5.19 µM)	1.25 (≈ 2.59 µM)	> 256
CC(C)N1C(=O)/C(=C/c2ccc([N+](=O)[O-])o2)SC1=S	16 (≈ 53.6 µM)	> 256	1 (≈ 3.35 µM)	> 256	< 0.03	1 (≈ 3.35 µM)	1 (≈ 3.35 µM)	2 (≈ 6.7 µM)	2 (≈ 6.7 µM)	0.25 (≈ 0.838 µM)	> 256
O=C(Nc1ccc(Cl)cc1)c1cc(Br)ccc1NS(=O)(=O)c1ccc(Cl)cc1	> 256	> 256	0.25 (≈ 0.5 µM)	> 256	< 0.03	0.5 (≈ 1 µM)	> 64	> 256	0.25 (≈ 0.5 µM)	0.25 (≈ 0.5 µM)	> 256
Cc1ccc(NS(=O)(=O)c2ccc3c(c2)NC(=O)C(C)S3)c(C)c1 (configuration not stated)	> 256	> 256	32 (≈ 88.3 µM)	> 256	< 0.03	> 64	> 64	> 256	4 (≈ 11 µM)	2 (≈ 5.52 µM)	> 256
O=C1c2ccc([N+](=O)[O-])c3c([N+](=O)[O-])ccc(c23)C(=O)N1c1ccccc1	> 256	> 256	2.5 (≈ 6.88 µM)	> 256	4 (≈ 11 µM)	1.25 (≈ 3.44 µM)	4 (≈ 11 µM)	> 256	1.25 (≈ 3.44 µM)	2.5 (≈ 6.88 µM)	> 256
CC[C@@H](C)[C@H](NC(=O)Cc1c(C)c2cc3c(-c4ccc(Cl)cc4)coc3c(C)c2oc1=O)C(=O)O	> 256	> 256	2.5 (≈ 5.04 µM)	> 256	> 64	2.5 (≈ 5.04 µM)	1 (≈ 2.02 µM)	> 256	2.5 (≈ 5.04 µM)	2.5 (≈ 5.04 µM)	> 256
